Assay results from PubChem BioAssay.
The source made the active and inactive calls.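 Rule for the calls, unless noted: active = compounds giving at least 50% inhibition in the cell-based MKP-3 phosphatase rescue imaging test; inactive = the rest.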

Key:
[1] = inhibitors of TNFa-induced NFkB p65 translocation, primary screen, imaging, HUVEC, MLSMR starter and 10KST1 sets (AID 438;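 active = inhibition above 20% together with a positive visual image hit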;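 note: compound added about 3h40 before a 20 min TNFalpha stimulation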;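 for inhibition: signal is the nuclear over cytoplasmic p65 intensity ratio per well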); conditions: HUVEC TNFa-induced p65 nuclear translocation; cell count: measured here: nuclei count (cytotoxicity indicator), at 2.08 µM; inhibition: at 2 µM, stronger effect = higher value, 0% TNFa-plus-vehicle, 100% no-TNFa wells
[2] = endothelial E-selectin expression blockers – imaging, HUVEC, immunofluorescence, MLSMR starter and 10KST1 sets, primary screen (AID 487;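 active = visually confirmed hit in the image check and inhibition above 20%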;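 for inhibition: signal is fraction of cell area covered by stained E-selectin grains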;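 for nuclei count: 100% = median nuclei count of all wells on the same plate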); conditions: HUVEC TNFalpha-induced E-selectin immunofluorescence imaging, at 2 µM; inhibition: stronger effect = higher value; nuclei count: measured here: cell number, toxicity
[3] = Primary imaging screen for DUSP6 inhibitors that restore phospho-Erk in transfected HeLa cells, chemical complementation (AID 609); conditions: HeLa MKP-3 transfected, phospho-Erk imaging KS statistic, at 10 µM, cells stimulated with TPA for 15 min;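 for inhibition: phospho-Erk level distribution per well compared with pooled transfected vehicle control wells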
[4] = target: Dual specificity protein phosphatase 6 (Homo sapiens) (UniProt Q16828); assay: as above; conditions: HeLa MKP-3 transfected, phospho-Erk imaging KS statistic; at 10 µM; stronger effect = higher value; cells stimulated with TPA for 15 min
Dual specificity protein phosphatase 6 (Homo sapiens), sequence (Q16828 whole entry, looked up): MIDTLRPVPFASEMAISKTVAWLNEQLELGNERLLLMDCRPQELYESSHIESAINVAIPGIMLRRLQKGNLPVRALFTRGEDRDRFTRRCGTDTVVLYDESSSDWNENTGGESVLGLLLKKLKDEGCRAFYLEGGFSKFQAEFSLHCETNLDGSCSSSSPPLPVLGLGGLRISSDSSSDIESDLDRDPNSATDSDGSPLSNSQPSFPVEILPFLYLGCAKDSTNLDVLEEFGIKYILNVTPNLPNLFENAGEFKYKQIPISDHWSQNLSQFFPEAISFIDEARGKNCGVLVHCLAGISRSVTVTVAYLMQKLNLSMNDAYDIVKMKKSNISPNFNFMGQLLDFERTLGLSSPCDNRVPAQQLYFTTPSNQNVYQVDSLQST

[5] = target: Voltage-gated potassium channel subunit beta-2 (Rattus norvegicus) (UniProt P62483); assay: inhibitors of rat Kvbeta2 reductase activity – biochemical, NADPH fluorescence, primary screen (AID 622;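 active = fluorescence slope higher than the sample average by over 3 SD, cut at about -0.22 in these data, passing the limit was not always enough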;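 note: slope of raw intensity against log time taken from 70 to 1610 s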); conditions: recombinant KvBeta, 4-cyanobenzaldehyde reduction, at 10 µM, stronger effect = higher value
Voltage-gated potassium channel subunit beta-2 (Rattus norvegicus), sequence (P62483 whole entry, looked up): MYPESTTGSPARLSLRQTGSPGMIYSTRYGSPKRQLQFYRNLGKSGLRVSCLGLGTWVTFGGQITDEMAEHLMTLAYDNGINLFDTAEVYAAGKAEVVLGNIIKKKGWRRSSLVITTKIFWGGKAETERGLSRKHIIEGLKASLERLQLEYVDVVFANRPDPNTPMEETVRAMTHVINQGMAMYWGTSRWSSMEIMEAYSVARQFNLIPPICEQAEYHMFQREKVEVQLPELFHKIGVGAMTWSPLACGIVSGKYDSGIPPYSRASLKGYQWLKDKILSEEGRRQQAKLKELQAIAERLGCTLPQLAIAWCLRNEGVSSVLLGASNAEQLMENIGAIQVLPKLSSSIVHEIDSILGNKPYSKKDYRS

[6] = target: Voltage-gated potassium channel subunit beta-2 (Rattus norvegicus) (UniProt P62483); assay: enhancers of rat Kvbeta2 NADPH turnover – biochemical, NADPH fluorescence, primary screen (AID 623;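 active = NADPH fluorescence slope more negative than the mean of all samples by about 3 SD, 99.7% confidence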;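 note: fluorescence intensity change per second fitted from 20 to 320 s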); conditions: Recombinant KvBeta, NADPH fluorescence decrease slope, 10 min; at 10 µM; stronger effect = lower value
[7] = target: Alpha-2C adrenergic receptor (Homo sapiens) (UniProt P18825); assay: compounds altering alpha2C-coupled GIRK flux – cell-based, HEK293 alpha2C/GIRK1/2, thallium flux, primary screen (AID 624;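 active = fluorescence slope after compound addition differing from the mean of all screened samples at 99.7% confidence, in either direction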;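 note: slope of fluorescence ratio to pre-addition baseline per second over 15 to 24 s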); conditions: thallium flux BTC fluorescence, at 10 µM, actives lie on both sides
Alpha-2C adrenergic receptor (Homo sapiens), sequence (P18825 whole entry, looked up): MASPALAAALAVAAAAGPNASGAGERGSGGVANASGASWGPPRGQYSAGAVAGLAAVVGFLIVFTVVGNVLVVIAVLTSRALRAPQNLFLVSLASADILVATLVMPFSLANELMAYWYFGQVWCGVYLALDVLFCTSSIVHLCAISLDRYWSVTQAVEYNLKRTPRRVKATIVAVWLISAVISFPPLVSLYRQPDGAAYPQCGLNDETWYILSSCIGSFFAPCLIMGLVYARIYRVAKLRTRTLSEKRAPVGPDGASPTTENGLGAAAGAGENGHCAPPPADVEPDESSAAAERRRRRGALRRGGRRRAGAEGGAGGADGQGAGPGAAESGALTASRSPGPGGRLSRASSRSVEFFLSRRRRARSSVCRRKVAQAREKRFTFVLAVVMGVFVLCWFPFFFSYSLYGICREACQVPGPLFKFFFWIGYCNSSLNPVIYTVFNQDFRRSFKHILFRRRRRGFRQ

[8] = inhibitors of larval lipid processing in zebrafish, primary screen, whole organism, PED6 fluorescence, gall bladder and intestine (AID 686;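 active = a full or partial loss of lipid-probe fluorescence in the fish gall bladder, intestine or both, judged by eye; inactive = no fluorescence loss, or compound toxic to the fish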;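 note: larvae 5 to 7 days old with five fish per well; signal comes from phospholipase A2 cleavage of quenched PED6 carried via bile; overnight exposure to compound and PED6 before scoring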); conditions: Zebrafish larvae PED6 lipid processing, fluorescence scoring; screened at 20 µM (by protocol)
Method in brief: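 system = live zebrafish larvae aged 5-7 days, whole organism | probe or stimulus = ingested quenched lipid PED6 at 100 nM | doses = 20 µM single dose | timing = overnight exposure | detection = fluorescence microscopy with visual scoring of gall bladder and intestine | read-out = visual per-well fluorescence inhibition score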

[9] = loss of swimming-algae plug formation – whole organism, Chlamydomonas reinhardtii, WT vs cilia-less mutant, absorbance, 96-well, primary screen (AID 463189;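 active = inhibition at or above 50% relative to wild type and mutant plate controls; inactive = inhibition below 50%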;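 note: 0% = wild type cc124 cells in DMSO and 100% = ciliumless bld1 mutant cells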); conditions: Chlamydomonas reinhardtii gravitaxis, OD600 absorbance, 2 days; at 10 µM; stronger effect = higher value
[10] = measured here: cell density z-score
[11] = measured here: nuclear c-Myc green intensity z-score
[12] = measured here: nuclear pErk red intensity z-score, stronger effect = higher value

| Structure (SMILES) | cell count [1] | inhibition [1] | inhibition [2] | nuclei count [2] [%] | z-score [3, 10] | z-score [3, 11] | z-score [3, 12] | inhibition [4] | fluorescence slope [5] | NADPH fluorescence slope [6] | slope [7] | outcome [8] | inhibition [9] |
| --- | --- | --- | --- | --- | --- | --- | --- | --- | --- | --- | --- | --- | --- |
| N=c1c2c(-c3ccccc3)c(-c3ccccc3)n(Cc3ccccc3)c2ncn1CCCn1ccnc1 | 551 | -6.7% (inactive) | 17.5% (inactive) | 142 | -0.862 | 0.115 | -0.203 | -1.75% (inactive) | -0.292 (inactive) | 9.2e-06 (inactive) | 0.00345 (inactive) | inactive | 118% (active) |
| Cc1cc(C)c2nc(SCCC#N)nc(C)c2c1 | 635 | -4.4% (inactive) | 9.3% (inactive) | 157 | 0.288 | -0.415 | 1 | -2.91% (inactive) | -0.508 (inactive) | -6.6e-05 (inactive) | 0.00476 (inactive) | inactive | 4.11% (inactive) |
| CCCc1[nH]nc2c1C(c1c(C)nn(-c3ccccc3)c1Cl)C(C#N)=C(N)O2 (stereo unspecified) | 673 | -3.2% (inactive) | -234% (inactive) | 148 | 1.26 | 0.14 | -0.117 | 12.7% (inactive) | -0.399 (inactive) | -1.9e-06 (inactive) | 0.00594 (inactive) | inactive | -5.65% (inactive) |
| CCOC(=O)c1ccc(NC(=O)Cn2nnc3ccccc32)cc1 | 333 | -8.2% (inactive) | -17.3% (inactive) | 84.8 | 0.667 | 0.595 | -0.72 | 7.48% (inactive) | -0.538 (inactive) | -0.000163 (inactive) | 0.0051 (inactive) | inactive | 37.7% (inactive) |
| COc1cccc(/C=C2/CN(C)CC3=C2OC(N)=C(C#N)C3c2cccc(OC)c2)c1 (stereo unspecified) | 562 | -0.3% (inactive) | -91.1% (inactive) | 190 | 1.7 | -1.04 | -1.64 | -1.12% (inactive) | -0.289 (inactive) | 4.6e-07 (inactive) | 0.00546 (inactive) | inactive | 3.47% (inactive) |
| Fc1ccccc1-c1nc(N2CCCCC2)c2ccccc2n1 | 364 | -8.4% (inactive) | -149% (inactive) | 173 | 1.66 | 0.183 | -1.27 | 6.04% (inactive) | -0.447 (inactive) | -5.7e-06 (inactive) | 0.00522 (inactive) | inactive | 140% (active) |
| O=C(O)CC(C(=O)OCC1CCCO1)N1CCOCC1 (stereo unspecified) | 526 | -5.8% (inactive) | -141% (inactive) | 145 | 0.582 | -0.928 | -1.26 | 10.5% (inactive) | -0.518 (inactive) | -4.1e-05 (inactive) | 0.00538 (inactive) | inactive | -1.05% (inactive) |
| COC(=O)c1c(C)noc1-c1cc(C)on1 | 514 | 5.6% (inactive) | 63.3% (inactive) | 177 | -1.72 | 0.497 | 0.322 | 3.56% (inactive) | -0.533 (inactive) | -4e-05 (inactive) | 0.00511 (inactive) | inactive | -9.07% (inactive) |
| CCCC(=O)N1CCN(c2nc(CC(C)C)c3c(c2C#N)CCC3)CC1 | 529 | -8.3% (inactive) | -117% (inactive) | 130 | -0.247 | 0.583 | 0.103 | -5.26% (inactive) | -0.5 (inactive) | -1.9e-05 (inactive) | 0.00433 (inactive) | inactive | -3.24% (inactive) |
| CN(C)CCCN1C(=O)C(O)=C(C(=O)c2cc3ccccc3o2)C1c1ccccn1 (stereo unspecified) | 511 | -3.3% (inactive) | -212% (inactive) | 137 | 2.7 | -1.21 | -1.13 | 12.3% (inactive) | -0.525 (inactive) | -4.7e-05 (inactive) | 0.00446 (inactive) | inactive | -5.31% (inactive) |
| COCCCNC(=O)C(C#N)c1nc2ccccc2nc1N1CCCC1 (stereo unspecified) | 459 | 12.6% (inactive) | -130% (inactive) | 156 | 1.4 | 0.549 | -0.292 | 7.83% (inactive) | -0.000219 (active) | 0 (inactive) | 0.0065 (inactive) | inactive | -2.67% (inactive) |
| Oc1ccccc1CNn1cnnc1 | 563 | -0.7% (inactive) | -6.7% (inactive) | 168 | -0.0903 | -0.194 | 0.333 | -3.5% (inactive) | -0.324 (inactive) | 1.4e-05 (inactive) | 0.00654 (inactive) | inactive | 18.3% (inactive) |
| COc1ccc2c(c1OC)C(=O)N1c3ccccc3C(=O)N(c3ccccc3)C21 (stereo unspecified) | 475 | -9.6% (inactive) | -84.9% (inactive) | 169 | 0.407 | -0.0149 | -0.273 | 2.46% (inactive) | -0.319 (inactive) | -5.5e-06 (inactive) | 0.00449 (inactive) | inactive | 3.79% (inactive) |
| COc1cc(C(=O)Nc2nccs2)cc(OC)c1OC | 542 | -19.4% (inactive) | 53.4% (inactive) | 163 | 1.12 | -0.213 | 0.494 | -13.3% (inactive) | -0.409 (inactive) | -6e-05 (inactive) | 0.00501 (inactive) | inactive | -0.002% (inactive) |
| CCOC(=O)c1c(C)n(C)c2ccc(OC)c(NC(=O)CN3CCSCC3)c12 | 331 | -7.1% (inactive) | 35.2% (inactive) | 91.7 | -1.52 | -0.0806 | 1.39 | 5.42% (inactive) | -0.449 (inactive) | -1.5e-05 (inactive) | 0.0065 (inactive) | inactive | 37% (inactive) |
| CCN1CCCC1Cn1cnc2c([nH]c3ccc(C)cc32)c1=O (stereo unspecified) | 319 | -6.8% (inactive) | 13.2% (inactive) | 160 | -0.0977 | 0.977 | 0.149 | 9.42% (inactive) | -0.357 (inactive) | -0.000123 (inactive) | 0.00693 (inactive) | inactive | 128% (active) |
| CCn1cc(C(=O)NCC2CCCO2)c(=O)c2cc(F)c(N3CCN(C)CC3)cc21 (stereo unspecified) | 570 | -6.7% (inactive) | -14.6% (inactive) | 188 | -0.305 | -1.21 | 2 | 1.75% (inactive) | -0.388 (inactive) | -2.9e-05 (inactive) | 0.00486 (inactive) | inactive | 4.63% (inactive) |
| N/C(CCN1CCOCC1)=N/O | 570 | -20.6% (inactive) | 11.7% (inactive) | 147 | 0.759 | -0.712 | 0.254 | 22.7% (inactive) | -0.445 (inactive) | -1.6e-05 (inactive) | 0.00517 (inactive) | inactive | 17.7% (inactive) |
| COc1ccc(/C=C/C2=NC(=C\N(C)C)/C(=O)O2)cc1 | 558 | 0.1% (inactive) | -26.3% (inactive) | 155 | -0.557 | 0.899 | -1.61 | 5.26% (inactive) | -0.303 (inactive) | 4.9e-06 (inactive) | 0.00517 (inactive) | inactive | -3.9% (inactive) |
| CCOC(=O)CCc1c(C)c(C#N)c2nc3ccccc3n2c1-n1ccnc1C | 583 | -0.8% (inactive) | -125% (inactive) | 138 | -0.341 | 0.0322 | -0.112 | 7.93% (inactive) | -0.457 (inactive) | -3.9e-05 (inactive) | 0.00607 (inactive) | inactive | 21.4% (inactive) |
| O=C(CN1C(=O)c2ccccc2C1=O)NCc1ccccn1 | 400 | -5.8% (inactive) | -67.3% (inactive) | 171 | 0.0865 | -1.72 | 1.07 | 5.42% (inactive) | -0.417 (inactive) | -0.000121 (inactive) | 0.00507 (inactive) | inactive | 26% (inactive) |
| COCCOC(=O)c1c(C)nc(SCC(=O)Nc2ccc(C)cc2)c(C#N)c1-c1ccco1 | 403 | 0.9% (inactive) | -123% (inactive) | 124 | 1.33 | 0.851 | -1.03 | -2.59% (inactive) | -0.446 (inactive) | -8.7e-05 (inactive) | 0.00716 (inactive) | inactive | 7.49% (inactive) |
| CCOC(=O)N1CC=C2C(C#N)=C(N)C(C#N)(C#N)[C@H](c3cccs3)[C@H]2C1 | 664 | -14.7% (inactive) | 44.9% (inactive) | 144 | 0.0987 | -0.332 | -1.22 | 11% (inactive) | -0.367 (inactive) | -2e-05 (inactive) | 0.00502 (inactive) | inactive | 26.4% (inactive) |
| CCCCN(CCCC)c1nc2ccccc2nc1C(C#N)C(=O)NCCCOC (stereo unspecified) | 382 | -6.8% (inactive) | -187% (inactive) | 156 | -0.742 | 0.7 | 0.633 | -5.89% (inactive) | -0.0828 (active) | 9.1e-06 (inactive) | 0 (active) | inactive | 5.14% (inactive) |
| Cc1onc(-c2ccccc2Cl)c1C(=O)N1CCN(c2nc3ccccc3s2)CC1 | 340 | -8.1% (inactive) | -48.8% (inactive) | 168 | 1.76 | -0.608 | -1.2 | 25.4% (inactive) | -0.417 (inactive) | -0.000136 (inactive) | 0.00481 (inactive) | inactive | 13% (inactive) |
| Oc1ccc2ccccc2c1/C=N/n1cnnc1 | 538 | -5.9% (inactive) | -57.1% (inactive) | 217 | 0.969 | 0.692 | -0.685 | -2.91% (inactive) | -0.356 (inactive) | -1.6e-05 (inactive) | 0.00487 (inactive) | inactive | -4.69% (inactive) |
| Cc1c(/C(O)=C2\C(=O)C(=O)N(CCCN(C)C)C2c2ccccc2)cnn1-c1ccccc1 (stereo unspecified) | 528 | 1.1% (inactive) | -134% (inactive) | 139 | -0.232 | 0.596 | 1.69 | 1.6e-07% (inactive) | -0.579 (inactive) | -2.7e-05 (inactive) | 0.00616 (inactive) | inactive | -16.4% (inactive) |
